Measurements as given in PMC7680358 (European journal of medicinal chemistry, 2020).
≈ marks a conversion by molar mass, not a printed value.

Assays:
[1] = system: S. saprophyticus ATCC 15305; experiment: MIC by broth microdilution; format: cell-based; conditions: Staphylococcus saprophyticus, ATCC15305, read-out: MIC SSAP
How it was run: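 Broth microdilution per CLSI in cation-adjusted Mueller-Hinton broth (Staphylococcus spp.). Two-fold serial dilutions ran from 256 to 0.5 μg/mL, with an inoculum of ~5 × 10^5 CFU/mL. Plates were read after 20 h at 37 °C. MIC = lowest concentration with no observable growth.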

[2] = system: S. aureus ATCC 29213; experiment: Cell content quantification; format: cell-based, Staphylococcus aureus; conditions: ¼ and ⅛ MIC, versus untreated control
How it was run: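 S. aureus ATCC 29213 master culture was started at OD600 0.1 with shaking at 175 rpm, 37 °C. At OD600 0.2 (early log) it was split and dosed at ¼ and ⅛ MIC, with a drug-free control. Cells were harvested when the control reached OD600 0.6; other samples were taken at volumes adjusted to an OD600 equivalent of 0.6. 3 mL was pelleted at 5000 × g, 5 min, 4 °C, and DNA/RNA/protein co-extracted with a kit. DNA and RNA were read by fluorometric broad-range assays, protein by BCA. Triplicate.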

[3] = system: B. subtilis strain BS1048 (RpoC-GFP); experiment: Confocal fluorescence microscopy of GFP-tagged RNAP; format: cell-based; conditions: 8e added at ½ MIC, 15 min
How it was run: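 BS1048 (RpoC-GFP) was plated on LB agar. […] 2.5 μL of culture was mounted on a fresh 1.2% agarose pad under a coverslip. Imaging used a confocal microscope with a 63×/1.3 oil objective and a mercury metal halide lamp.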

Row | SMILES | MIC [1] | Total RNA levels [2] | Total levels of DNA [2] | Total levels of protein [2] | Localization of GFP-tagged RNAP fluorescence [3]
1 | O=C(O)c1ccc(C(F)(F)F)cc1C(=O)c1ccc(Sc2ccc(Cl)c(Cl)c2)c([N+](=O)[O-])c1 [8e, 2-(4-((3,4-Dichlorophenyl)thio)-3-nitrobenzoyl)-4-(trifluoromethyl)benzoic acid] | 0.5 to 1 µg/mL (≈ 0.968 to 1.94 µM) | reducing the total levels of staphylococcal RNA in a dose-dependent manner | largely unaffected | reduced the total levels of protein | delocalized from the nucleoid
2 | CO[C@H]1/C=C/O[C@@]2(C)Oc3c(C)c(O)c4c(O)c(c(/C=N/N5CCN(C)CC5)c(O)c4c3C2=O)NC(=O)/C(C)=C\C=C\[C@H](C)[C@H](O)[C@@H](C)[C@@H](O)[C@@H](C)[C@H](OC(C)=O)[C@@H]1C [rifampicin, reference compound] |  | significantly reduced | largely unaffected |  | 
